Measurements published in ChEMBL document CHEMBL2169846, “Design and synthesis of Pictet-Spengler condensation products that exhibit oncogenic-RAS synthetic lethality and induce non-apoptotic cell death” (Bioorg Med Chem Lett, 2012).
Calls of active or inactive are those of the source. No cut-off for these calls is given here.

Legend:
HT-1080 [1] = experiment: Cytotoxicity against human HT1080 cells at 20 ug/mL after 48 hrs by alamar blue assay; format: functional, cell-based
Method in brief: (§1)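 Each cell line exposed for 48 h to a 2-fold, 12-point dilution series beginning at 20 µg/mL. Viability by Alamar blue; LC50 derived from the curves.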

MCF7 [2] = experiment: Cytotoxicity against human MCF7 cells at 20 ug/mL after 48 hrs by alamar blue assay; format: functional, cell-based; method in brief: as §1
U2OS [3] = experiment: Cytotoxicity against human U2OS cells at 20 ug/mL after 48 hrs by alamar blue assay; format: functional, cell-based
BJeLR = experiment: Cytotoxicity against human BJeLR cells expressing RAS G12V mutant at 20 ug/mL after 48 hrs by alamar blue assay; format: functional, cell-based
HT1299 = experiment: Cytotoxicity against human HT1299 cells at 20 ug/mL after 48 hrs by alamar blue assay; format: functional, cell-based; method in brief: as §1
RKO [4] = experiment: Cytotoxicity against human RKO cells at 20 ug/mL after 48 hrs by alamar blue assay; format: functional, cell-based; method in brief: as §1
[5] = system: E3 ubiquitin-protein ligase Mdm2 (Homo sapiens), Q00987 [C464A]; experiment: Inhibition of Mdm2 C464A mutant at 20 ug/mL after 2 hrs by cell-based luciferase assay
Chain of E3 ubiquitin-protein ligase Mdm2 (Homo sapiens), Q00987 [C464A] (Q00987 whole entry C464A): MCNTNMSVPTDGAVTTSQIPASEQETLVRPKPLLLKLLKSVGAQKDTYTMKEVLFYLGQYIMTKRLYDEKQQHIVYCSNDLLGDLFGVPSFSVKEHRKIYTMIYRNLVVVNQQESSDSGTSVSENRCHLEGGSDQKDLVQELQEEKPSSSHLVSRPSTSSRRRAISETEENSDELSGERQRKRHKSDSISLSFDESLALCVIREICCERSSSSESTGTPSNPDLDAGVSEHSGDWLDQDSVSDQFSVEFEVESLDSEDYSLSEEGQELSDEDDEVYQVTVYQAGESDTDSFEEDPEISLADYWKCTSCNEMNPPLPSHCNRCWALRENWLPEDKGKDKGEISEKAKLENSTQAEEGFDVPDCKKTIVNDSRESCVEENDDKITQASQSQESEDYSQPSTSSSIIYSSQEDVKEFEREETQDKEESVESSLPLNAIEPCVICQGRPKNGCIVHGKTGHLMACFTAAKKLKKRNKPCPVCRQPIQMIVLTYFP

BJeH = experiment: Cytotoxicity against human BJeH cells expressing wild type RAS at 20 ug/mL after 48 hrs by alamar blue assay; format: functional, cell-based
[6] = biological target: E3 ubiquitin-protein ligase Mdm2 (Homo sapiens) (UniProt Q00987); experiment: Inhibition of wild type Mdm2 at 20 ug/mL after 2 hrs by cell-based luciferase assay
Chain of E3 ubiquitin-protein ligase Mdm2 (Homo sapiens) (Q00987 whole entry, looked up): as the sequence (Q00987 whole entry C464A) above, with A464C counted along it

MCF7 [7] = experiment: Cytotoxicity against human MCF7 cells after 48 hrs by alamar blue assay; format: functional; details: MCF7, 48 h, read-out: LC50 (the source's name)
U2OS [8] = experiment: Cytotoxicity against human U2OS cells after 48 hrs by alamar blue assay; format: functional; details: read-out: LC50 (the source's name)
RKO [9] = experiment: Cytotoxicity against human RKO cells after 48 hrs by alamar blue assay; format: functional; details: read-out: LC50 (the source's name)
[10] = Cytotoxicity against human HT1299 cells after 48 hrs by alamar blue assay; format: functional; details: HT1299, 48 h, read-out: LC50 (the source's name)
HT-1080 [11] = experiment: Cytotoxicity against human HT1080 cells after 48 hrs by alamar blue assay; format: functional; details: HT-1080, 48 h, read-out: LC50 (the source's name)
[12] = Cytotoxicity against human BJeLR cells expressing RAS G12V mutant after 48 hrs by alamar blue assay; format: functional, cell-based; details: for CC50: read-out: LC50 (the source's name)
[13] = Cytotoxicity against human BJeH cells expressing wild type RAS after 48 hrs by alamar blue assay; format: functional, cell-based; details: for CC50: read-out: LC50 (the source's name)

Structure (SMILES) | Activity (HT-1080 [1]) | Activity (MCF7 [2]) | Activity (U2OS [3]) | Activity (BJeLR) | Activity (HT1299) | Activity (RKO [4]) | inhibition [5] | Activity (BJeH) | inhibition [6] | CC50 (MCF7 [7]) | CC50 (U2OS [8]) | CC50 (RKO [9]) | CC50 [10] | CC50 (HT-1080 [11]) | CC50 [12] | CC50 [13] | EC50 [12] | EC50 [13]
CN1C(=O)C(c2nccc3c2[nH]c2ccccc23)C(=O)N(C)C1=O | inactive | inactive | inactive | inactive | inactive | inactive | inactive | inactive | inactive |  |  |  |  |  |  |  |  | 
CCOC(=O)C1c2[nH]c3ccccc3c2CCN1Cc1ccccc1 (stereo not drawn) | inactive | inactive | inactive | inactive | inactive | inactive | inactive | inactive | inactive |  |  |  |  |  |  |  |  | 
CN1C(=O)C(Cc2nccc3c4ccccc4n(C)c23)C(=O)N(C)C1=O |  |  |  | inactive |  |  | inactive | inactive | inactive | 57.1 µM | 14.2 µM | 15.4 µM | 57.5 µM | 57.1 µM |  |  |  | 
CC(C)(C)OC(=O)N1CCc2c(n(C(=O)OC(C)(C)C)c3ccccc23)C1CCO (stereo not drawn) | inactive | inactive |  | inactive | inactive |  | inactive | inactive | inactive |  | 49.7 µM | 49.7 µM |  |  |  |  |  | 
O=Cc1nccc2c1[nH]c1ccccc12 |  | inactive | inactive |  |  |  | inactive | inactive | inactive |  |  | 11.1 µM | 67.5 µM | 67.5 µM | 32.4 µM |  |  | 
CCOC(=O)C(C)C1NCCc2c1[nH]c1ccccc21 (stereo not drawn) | inactive | inactive | inactive |  | inactive | inactive | inactive |  | inactive |  |  |  |  |  | 31.6 µM | 73.5 µM |  | 
CN1C(=O)C(Cc2nccc3c2[nH]c2ccccc23)C(=O)N(C)C1=O | inactive | inactive | inactive | inactive | inactive | inactive | inactive | inactive | inactive |  |  |  |  |  |  |  |  | 
COC(OC)C1c2[nH]c3ccccc3c2CCN1Cc1ccccc1 (stereo not drawn) |  |  |  | inactive | inactive |  | inactive | inactive | inactive | 59.5 µM | 59.5 µM | 59.5 µM |  | 59.5 µM |  |  |  | 
CCOC(=O)C1c2c(c3ccccc3n2C)CCN1C(=O)OC(C)(C)C (stereo not drawn) | inactive | inactive | inactive | inactive | inactive | inactive | inactive | inactive | inactive |  |  |  |  |  |  |  |  | 
COC(=O)CC1c2[nH]c3ccccc3c2CCN1Cc1ccccc1 (stereo not drawn) | inactive | inactive | inactive |  | inactive | inactive | inactive | inactive | inactive |  |  |  |  |  | 59.8 µM |  |  | 
CCOC(=O)C1c2c(c3ccccc3n2C(=O)OC(C)(C)C)CCN1C(=O)OC (stereo not drawn) | inactive | inactive | inactive | inactive | inactive | inactive | inactive | inactive | inactive |  |  |  |  |  |  |  |  | 
CCCN1C(=O)C(CCC2NCCc3c2[nH]c2ccccc32)C(=O)N(CCC)C1=O (stereo not drawn) | inactive | inactive | inactive | inactive | inactive | inactive | inactive | inactive | inactive |  |  |  |  |  |  |  |  | 
CCOC(=O)C(C)C1c2[nH]c3ccccc3c2CCN1C(=O)OC(C)(C)C (stereo not drawn) |  |  |  | inactive |  |  | inactive | inactive | inactive | 23.6 µM | 53.7 µM | 27.9 µM | 53.7 µM | 53.7 µM |  |  |  | 
CC(CC1C(=O)N(C)C(=O)N(C)C1=O)C1NCCc2c1[nH]c1ccccc21 (stereo not drawn) | inactive | inactive |  |  | inactive |  | inactive |  | inactive |  |  | 54.3 µM |  |  | 54.3 µM | 54.3 µM |  | 
CCCN1C(=O)C(CC(C)C2NCCc3c2[nH]c2ccccc32)C(=O)N(CCC)C1=O (stereo not drawn) | inactive | inactive | inactive | inactive | inactive | inactive | inactive | inactive | inactive |  |  |  |  |  |  |  |  | 
COC(OC)C1NCCc2c1[nH]c1ccccc21 (stereo not drawn) | inactive | inactive | inactive |  | inactive | inactive | inactive | inactive | inactive |  |  |  |  |  | 81.3 µM |  |  | 
CN1C(=O)C(CCC2NCCc3c2[nH]c2ccccc32)C(=O)N(C)C1=O (stereo not drawn) | inactive | inactive | inactive | inactive | inactive | inactive | inactive | inactive | inactive |  |  |  |  |  |  |  |  | 
CC(C)(C)OC(=O)N1CCc2c(n(C(=O)OC(C)(C)C)c3ccccc23)C1CC=O (stereo not drawn) |  |  |  |  |  |  | inactive |  | inactive |  | 10.3 µM | 7 µM | 11.8 µM | 15.2 µM | 23.4 µM | 48.3 µM |  | 
COc1ccc(N(C(=O)CCl)C(C(=O)NCCc2ccccc2)c2cccs2)cc1Cl (stereo not drawn) |  |  |  |  |  |  |  |  |  |  |  |  |  |  |  |  | 0.025 µM | 0.58 µM
CCOC(=O)C1c2[nH]c3ccccc3c2CCN1C(=O)OC (stereo not drawn) | inactive | inactive | inactive | inactive | inactive | inactive | inactive | inactive | inactive |  |  |  |  |  |  |  |  | 
CCOC(=O)C1NCCc2c1[nH]c1ccccc21 (stereo not drawn) |  | inactive |  |  | inactive | inactive | inactive |  | inactive |  | 81.9 µM |  |  | 81.9 µM | 71.7 µM | 71.7 µM |  | 
COC(OC)c1nccc2c1[nH]c1ccccc12 | inactive | inactive | inactive |  | inactive | inactive | inactive |  | inactive |  |  |  |  |  | 7.8 µM | 82.6 µM |  | 
CC(CC1C(=O)N(C)C(=O)N(C)C1=O)C1NCCc2c1n(C(=O)OC(C)(C)C)c1ccccc21 (stereo not drawn) | inactive | inactive | inactive |  | inactive | inactive | inactive | inactive | inactive |  |  |  |  |  | 42.7 µM |  |  | 
CCOC(=O)C1c2[nH]c3ccccc3c2CCN1C(=O)OCc1ccccc1 (stereo not drawn) |  |  |  |  |  |  | inactive |  | inactive |  | 12.9 µM | 14.8 µM | 52.9 µM |  | 12.9 µM | 52.9 µM |  | 
CN1C(=O)C(Cc2nccc3c4ccccc4n(C(=O)OC(C)(C)C)c23)C(=O)N(C)C1=O | inactive | inactive | inactive | inactive | inactive | inactive | inactive | inactive | inactive |  |  |  |  |  |  |  |  | 
COC(=O)N1CCc2c(n(C(=O)OC(C)(C)C)c3ccccc23)C1C(OC)OC (stereo not drawn) | inactive | inactive |  | inactive | inactive | inactive | inactive | inactive | inactive |  | 48.7 µM |  |  |  |  |  |  | 
